What was measured:
Echinochloa crus-galli = experiment: Post-emergence herbicidal activity against Echinochloa crus-galli (barnyard grass) assessed as growth inhibition at 150 g ai/ha measured 15 days post compound treatment under green house conditions; format: functional; conditions: 360 h, read-out: GI
Method in brief: (§1)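 Compounds formulated as 100 g/L emulsifiable concentrate (DMF solvent, Tween-80 emulsifier), diluted with water, sprayed post-emergence on pot-grown weeds in clay soil (pH 6.5, 1.6% organic matter). Seeds sown 1-3 cm deep, grown at 15-30 °C. Dicots were treated at the 2-leaf stage and monocots at the 1-leaf stage. Untreated and DMF-treated controls were included. Injury was rated visually 15 days after treatment.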

Chenopodium album [1] = experiment: Post-emergence herbicidal activity against Chenopodium album assessed as growth inhibition at 75 g ai/ha measured 15 days post compound treatment under green house conditions; format: functional; conditions: 360 h, read-out: GI; method in brief: as §1
Chenopodium album [2] = experiment: Post-emergence herbicidal activity against Chenopodium album assessed as growth inhibition at 150 g ai/ha measured 15 days post compound treatment under green house conditions; format: functional; conditions: 360 h, read-out: GI; method in brief: as §1
Galium aparine [3] = experiment: Post-emergence herbicidal activity against Galium aparine assessed as growth inhibition at 75 g ai/ha measured 15 days post compound treatment under green house conditions; format: functional; conditions: 360 h, read-out: GI; method in brief: as §1
Rumex acetosa [4] = experiment: Post-emergence herbicidal activity against Rumex acetosa assessed as growth inhibition at 37.5 g ai/ha measured 15 days post compound treatment under green house conditions; format: functional; conditions: 360 h, read-out: GI; method in brief: as §1
Rumex acetosa [5] = experiment: Post-emergence herbicidal activity against Rumex acetosa assessed as growth inhibition at 150 g ai/ha measured 15 days post compound treatment under green house conditions; format: functional; conditions: 360 h, read-out: GI; method in brief: as §1
Cerastium arvense [6] = experiment: Post-emergence herbicidal activity against Cerastium arvense assessed as growth inhibition at 37.5 g ai/ha measured 15 days post compound treatment under green house conditions; format: functional; conditions: 360 h, read-out: GI; method in brief: as §1
Amaranthus retroflexus [7] = experiment: Post-emergence herbicidal activity against Amaranthus retroflexus assessed as growth inhibition at 150 g ai/ha measured 15 days post compound treatment under green house conditions; format: functional; conditions: 360 h, read-out: GI; method in brief: as §1
Eclipta prostrata [8] = experiment: Post-emergence herbicidal activity against Eclipta prostrata assessed as growth inhibition at 37.5 g ai/ha measured 15 days post compound treatment under green house conditions; format: functional; conditions: 360 h, read-out: GI; method in brief: as §1
Chenopodium album [9] = experiment: Post-emergence herbicidal activity against Chenopodium album assessed as growth inhibition at 37.5 g ai/ha measured 15 days post compound treatment under green house conditions; format: functional; conditions: 360 h, read-out: GI; method in brief: as §1
Galium aparine [10] = experiment: Post-emergence herbicidal activity against Galium aparine assessed as growth inhibition at 37.5 g ai/ha measured 15 days post compound treatment under green house conditions; format: functional; conditions: 360 h, read-out: GI; method in brief: as §1
Cerastium arvense [11] = experiment: Post-emergence herbicidal activity against Cerastium arvense assessed as growth inhibition at 75 g ai/ha measured 15 days post compound treatment under green house conditions; format: functional; conditions: 360 h, read-out: GI; method in brief: as §1
Cyperus iria [12] = experiment: Post-emergence herbicidal activity against Cyperus iria assessed as growth inhibition at 150 g ai/ha measured 15 days post compound treatment under green house conditions; format: functional; conditions: 360 h, read-out: GI; method in brief: as §1
Eclipta prostrata [13] = experiment: Post-emergence herbicidal activity against Eclipta prostrata assessed as growth inhibition at 150 g ai/ha measured 15 days post compound treatment under green house conditions; format: functional; conditions: 360 h, read-out: GI; method in brief: as §1
Polygonum humifusum [14] = experiment: Post-emergence herbicidal activity against Polygonum humifusum assessed as growth inhibition at 150 g ai/ha measured 15 days post compound treatment under green house conditions; format: functional; conditions: 360 h, read-out: GI; method in brief: as §1
Polygonum humifusum [15] = experiment: Post-emergence herbicidal activity against Polygonum humifusum assessed as growth inhibition at 37.5 g ai/ha measured 15 days post compound treatment under green house conditions; format: functional; conditions: 360 h, read-out: GI; method in brief: as §1
Brassica juncea = experiment: Post-emergence herbicidal activity against Brassica juncea assessed as growth inhibition at 150 g ai/ha measured 15 days post compound treatment under green house conditions; format: functional; conditions: 360 h, read-out: GI; method in brief: as §1
Digitaria sanguinalis = experiment: Post-emergence herbicidal activity against Digitaria sanguinalis (hairy crabgrass) assessed as growth inhibition at 150 g ai/ha measured 15 days post compound treatment under green house conditions; format: functional; conditions: 360 h, read-out: GI; method in brief: as §1
Polygonum humifusum [16] = experiment: Post-emergence herbicidal activity against Polygonum humifusum assessed as growth inhibition at 75 g ai/ha measured 15 days post compound treatment under green house conditions; format: functional; conditions: 360 h, read-out: GI; method in brief: as §1
Cyperus iria [17] = experiment: Post-emergence herbicidal activity against Cyperus iria assessed as growth inhibition at 75 g ai/ha measured 15 days post compound treatment under green house conditions; format: functional; conditions: 360 h, read-out: GI; method in brief: as §1
Rumex acetosa [18] = experiment: Post-emergence herbicidal activity against Rumex acetosa assessed as growth inhibition at 75 g ai/ha measured 15 days post compound treatment under green house conditions; format: functional; conditions: 360 h, read-out: GI; method in brief: as §1
Poa annua = experiment: Post-emergence herbicidal activity against Poa annua assessed as growth inhibition at 150 g ai/ha measured 15 days post compound treatment under green house conditions; format: functional; conditions: 360 h, read-out: GI; method in brief: as §1
Amaranthus retroflexus [19] = experiment: Post-emergence herbicidal activity against Amaranthus retroflexus assessed as growth inhibition at 75 g ai/ha measured 15 days post compound treatment under green house conditions; format: functional; conditions: 360 h, read-out: GI; method in brief: as §1
Amaranthus retroflexus [20] = experiment: Post-emergence herbicidal activity against Amaranthus retroflexus assessed as growth inhibition at 37.5 g ai/ha measured 15 days post compound treatment under green house conditions; format: functional; conditions: 360 h, read-out: GI; method in brief: as §1
Galium aparine [21] = experiment: Post-emergence herbicidal activity against Galium aparine assessed as growth inhibition at 150 g ai/ha measured 15 days post compound treatment under green house conditions; format: functional; conditions: 360 h, read-out: GI; method in brief: as §1
Cyperus iria [22] = experiment: Post-emergence herbicidal activity against Cyperus iria assessed as growth inhibition at 37.5 g ai/ha measured 15 days post compound treatment under green house conditions; format: functional; conditions: 360 h, read-out: GI; method in brief: as §1
[23] = molecular target: T1, Acetolactate synthase, chloroplastic (Arabidopsis thaliana, UniProt P17597)
T1 sequence (P17597 whole entry): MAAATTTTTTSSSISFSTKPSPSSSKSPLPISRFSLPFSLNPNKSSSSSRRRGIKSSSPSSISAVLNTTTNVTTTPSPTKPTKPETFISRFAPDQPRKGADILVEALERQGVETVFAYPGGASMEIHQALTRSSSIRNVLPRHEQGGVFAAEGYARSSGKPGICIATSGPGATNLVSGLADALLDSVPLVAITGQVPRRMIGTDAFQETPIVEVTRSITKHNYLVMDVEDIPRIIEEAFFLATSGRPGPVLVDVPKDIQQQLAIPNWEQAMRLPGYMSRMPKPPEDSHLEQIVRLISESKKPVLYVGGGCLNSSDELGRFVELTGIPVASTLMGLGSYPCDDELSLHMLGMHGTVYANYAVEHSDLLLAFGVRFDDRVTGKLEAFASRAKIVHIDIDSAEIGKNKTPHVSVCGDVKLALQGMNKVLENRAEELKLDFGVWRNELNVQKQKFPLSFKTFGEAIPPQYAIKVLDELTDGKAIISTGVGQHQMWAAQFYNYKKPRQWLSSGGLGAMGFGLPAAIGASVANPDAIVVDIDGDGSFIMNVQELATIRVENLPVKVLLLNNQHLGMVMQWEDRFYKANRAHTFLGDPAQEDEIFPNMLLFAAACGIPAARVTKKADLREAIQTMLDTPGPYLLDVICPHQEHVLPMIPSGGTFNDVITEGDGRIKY

Eclipta prostrata [24] = experiment: Post-emergence herbicidal activity against Eclipta prostrata assessed as growth inhibition at 75 g ai/ha measured 15 days post compound treatment under green house conditions; format: functional; conditions: 360 h, read-out: GI; method in brief: as §1
Cerastium arvense [25] = experiment: Post-emergence herbicidal activity against Cerastium arvense assessed as growth inhibition at 150 g ai/ha measured 15 days post compound treatment under green house conditions; format: functional; conditions: 360 h, read-out: GI; method in brief: as §1

SMILES	inhibition of growth at 150 g/ha (Echinochloa crus-galli) [%]	inhibition of growth at 75 g/ha (Chenopodium album [1]) [%]	inhibition of growth at 150 g/ha (Chenopodium album [2]) [%]	inhibition of growth at 75 g/ha (Galium aparine [3]) [%]	inhibition of growth at 37.5 g/ha (Rumex acetosa [4]) [%]	inhibition of growth at 150 g/ha (Rumex acetosa [5]) [%]	inhibition of growth at 37.5 g/ha (Cerastium arvense [6]) [%]	inhibition of growth at 150 g/ha (Amaranthus retroflexus [7]) [%]	inhibition of growth at 37.5 g/ha (Eclipta prostrata [8]) [%]	inhibition of growth at 37.5 g/ha (Chenopodium album [9]) [%]	inhibition of growth at 37.5 g/ha (Galium aparine [10]) [%]	inhibition of growth at 75 g/ha (Cerastium arvense [11]) [%]	inhibition of growth at 150 g/ha (Cyperus iria [12]) [%]	inhibition of growth at 150 g/ha (Eclipta prostrata [13]) [%]	inhibition of growth at 150 g/ha (Polygonum humifusum [14]) [%]	inhibition of growth at 37.5 g/ha (Polygonum humifusum [15]) [%]	inhibition of growth at 150 g/ha (Brassica juncea) [%]	inhibition of growth at 150 g/ha (Digitaria sanguinalis) [%]	inhibition of growth at 75 g/ha (Polygonum humifusum [16]) [%]	inhibition of growth at 75 g/ha (Cyperus iria [17]) [%]	also measured
COc1ccn2nc(S(=O)(=O)Nc3cccc(Cl)c3Cl)nc2n1	< 50	< 50	< 50	50	50	50	< 50	≥ 50	50	< 50	50	< 50	50	≥ 50	50	50	≥ 80	< 50	50	50	inhibition of growth at 75 g/ha (Rumex acetosa [18]): 50%; inhibition of growth at 150 g/ha (Poa annua): < 50%; inhibition of growth at 75 g/ha (Amaranthus retroflexus [19]): 50%; inhibition of growth at 37.5 g/ha (Amaranthus retroflexus [20]): 50%; inhibition of growth at 150 g/ha (Galium aparine [21]): 50%; inhibition of growth at 37.5 g/ha (Cyperus iria [22]): 50%; Ki [23]: 14.8 µM; inhibition of growth at 75 g/ha (Eclipta prostrata [24]): 50%; inhibition of growth at 150 g/ha (Cerastium arvense [25]): < 50%
COC(=O)c1cccc(Cl)c1NS(=O)(=O)c1nc2nc(OC)ccn2n1	50	≥ 90	≥ 90	≥ 90	≥ 80	≥ 80	≥ 80	≥ 80	50	≥ 80	≥ 80	≥ 80	50	≥ 90	50	50	≥ 90	< 50	50	50	inhibition of growth at 75 g/ha (Rumex acetosa [18]): ≥ 80%; inhibition of growth at 150 g/ha (Poa annua): < 50%; inhibition of growth at 75 g/ha (Amaranthus retroflexus [19]): ≥ 80%; inhibition of growth at 37.5 g/ha (Amaranthus retroflexus [20]): ≥ 80%; inhibition of growth at 150 g/ha (Galium aparine [21]): ≥ 90%; inhibition of growth at 37.5 g/ha (Cyperus iria [22]): 50%; Ki [23]: 1.61 µM; inhibition of growth at 75 g/ha (Eclipta prostrata [24]): ≥ 80%; inhibition of growth at 150 g/ha (Cerastium arvense [25]): ≥ 90%
